Calls of active or inactive are those of the source. The calls are words filed in the database; no cut-off is given here.
Target: T1, Nuclear factor NF-kappa-B p105 subunit (Homo sapiens) (UniProt P19838)
T1 sequence (whole entry): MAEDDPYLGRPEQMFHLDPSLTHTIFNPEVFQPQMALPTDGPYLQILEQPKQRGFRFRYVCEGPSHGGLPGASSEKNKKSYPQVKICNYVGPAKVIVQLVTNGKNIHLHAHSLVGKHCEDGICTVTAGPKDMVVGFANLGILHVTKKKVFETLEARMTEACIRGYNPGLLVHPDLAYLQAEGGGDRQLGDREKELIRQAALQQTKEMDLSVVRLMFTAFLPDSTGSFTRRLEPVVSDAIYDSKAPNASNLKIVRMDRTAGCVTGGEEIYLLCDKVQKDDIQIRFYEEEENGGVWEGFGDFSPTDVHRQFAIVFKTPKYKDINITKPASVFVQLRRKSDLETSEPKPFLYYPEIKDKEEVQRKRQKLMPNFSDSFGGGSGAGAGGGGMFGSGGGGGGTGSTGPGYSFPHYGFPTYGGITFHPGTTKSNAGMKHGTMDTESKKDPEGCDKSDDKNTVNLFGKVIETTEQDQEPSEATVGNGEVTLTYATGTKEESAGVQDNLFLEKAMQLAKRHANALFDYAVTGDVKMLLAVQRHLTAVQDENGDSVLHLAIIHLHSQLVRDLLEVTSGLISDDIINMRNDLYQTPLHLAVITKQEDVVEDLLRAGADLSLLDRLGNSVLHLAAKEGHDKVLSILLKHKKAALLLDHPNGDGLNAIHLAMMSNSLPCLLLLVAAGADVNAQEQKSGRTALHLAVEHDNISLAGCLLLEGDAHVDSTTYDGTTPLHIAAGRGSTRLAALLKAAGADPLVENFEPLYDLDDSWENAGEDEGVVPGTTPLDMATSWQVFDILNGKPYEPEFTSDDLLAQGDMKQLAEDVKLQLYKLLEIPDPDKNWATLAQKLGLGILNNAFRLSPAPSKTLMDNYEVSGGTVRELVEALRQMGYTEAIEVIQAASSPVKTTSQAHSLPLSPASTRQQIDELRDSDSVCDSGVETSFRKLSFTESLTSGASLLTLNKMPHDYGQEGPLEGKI
Assay: Binding affinity to 6His-tagged recombinant human NF-kappaB p50 N-terminal domain expressed in Escherichia coli BL21 (DE3) at 4:1 compound to protein molar ratio after 2 hrs by mass spectrometric analysis
Settings: not given
Procedure, shortened: (§1)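 Recombinant 6His-tagged p50 NTD (E. coli BL21(DE3), Ni-NTA then Superdex 200 gel filtration, dialysed into PBS) at 20 μM, incubated with compound in PBS with 1 mM EDTA, 10 μM β-mercaptoethanol, 5% glycerol (v/v), 37 °C, 2 h. Acetic acid quench, reversed-phase column, ESI-MS at m/z 500–3000. Reaction extent scored from adduct versus unbound protein across rising molar ratios.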

Row | Activity | Compound
1 | Active | C=C1CC[C@@H]2[C@](C)(COC(C)=O)[C@H](OC(C)=O)CC[C@@]2(C)[C@@H]1C/C=C1\C=COC1=O

Target: T1, Nuclear factor NF-kappa-B p105 subunit (Homo sapiens)
Assay: (§2) Inhibition of TNF-alpha-stimulated NF-kappaB p50 (unknown origin) expressed in HEK293 cells preincubated for 4 hrs followed by TNF-alpha challenge measured after 24 hrs by secreted alkaline phosphatase reporter assay
Type: cell-based
Settings: not given
Procedure, shortened: (§3)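 HEK293 stably transfected with NF-κB/SEAP, grown in DMEM/10% FBS/500 μg/mL G418 and seeded at ~2 × 10^5 cells/well to ~70% confluence. Pretreated 4 h with rising compound concentrations or 0.05% DMSO, then TNF-α 10 ng/mL for 24 h. Secreted SEAP measured by kit, with TNF-α-induced untreated cells as 100%. Quadruplicates, mean; IC50 from the concentration curve.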

Row | inhibition | Compound
2 | inactive | C=C1CC[C@@H]2[C@](C)(CO)[C@H](O)CC[C@@]2(C)[C@@H]1CCC1=CCOC1=O [DEOXYANDROGRAPHOLIDE]
3 | inactive | C=C1CC[C@@H]2[C@](C)(CO[C@@H]3O[C@H](CO)[C@@H](O)[C@H](O)[C@H]3O)CCC[C@@]2(C)[C@@H]1CCC1=CCOC1=O [NEOANDROGRAPHOLIDE]

Target: T2, Nuclear factor NF-kappa-B p105 subunit (Homo sapiens, UniProt P19838)
T2 sequence (P19838 whole entry): T1 sequence (whole entry)
Assay: as §2
Type: cell-based
Settings: not given
Procedure, shortened: as §3

Row | IC50 | Compound
4 | 49.6 µM | C=C1CC[C@@H]2[C@](C)(CO)[C@H](O)CC[C@@]2(C)[C@@H]1C/C=C1/C(=O)OC[C@H]1O [ANDROGRAPHOLIDE]
5 | 11.1 µM | C=C1CC[C@@H]2[C@](C)(COC(C)=O)[C@H](OC(C)=O)CC[C@@]2(C)[C@@H]1C/C=C1\C=COC1=O

System: not listed separately
Assay: Cytotoxicity against human Jurkat T cells assessed as apoptosis after 24 hrs by annexin V-FLUOS/propidium iodide staining-based flow cytometric analysis
Type: cell-based
Settings: not given
Procedure, shortened: (§4)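 Jurkat T lymphocytes kept at 37 °C, 5% CO2 in RPMI1640 with 10% FBS and 1% streptomycin/penicillin. Exposed to 25 μM compound for 24 h, then stained with annexin-V-FLUOS and propidium iodide and read by flow cytometry. Viable cells are negative for both stains.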

Row | Compound | Activity
6 | C=C1CC[C@@H]2[C@](C)(CO)[C@H](O)CC[C@@]2(C)[C@@H]1CCC1=CCOC1=O [DEOXYANDROGRAPHOLIDE] | Non-toxic
7 | C=C1CC[C@@H]2[C@](C)(CO[C@@H]3O[C@H](CO)[C@@H](O)[C@H](O)[C@H]3O)CCC[C@@]2(C)[C@@H]1CCC1=CCOC1=O [NEOANDROGRAPHOLIDE] | Non-toxic

Target: T1, Nuclear factor NF-kappa-B p105 subunit (Homo sapiens)
Assay: Inhibition of TNF-alpha-stimulated NF-kappaB p50 (unknown origin) expressed in HEK293 cells at 1 to 100 uM preincubated for 4 hrs followed by TNF-alpha challenge measured after 24 hrs by secreted alkaline phosphatase reporter assay
Type: cell-based
Settings: not given
Procedure, shortened: as §3

Row | inhibition | Compound
8 | inactive | C[C@]1(CO)[C@H]2CCC(=O)[C@@H](C/C=C3\CCOC3=O)[C@]2(C)CC[C@H]1O
9 | inactive | C=C1CC[C@@H]2[C@](C)(CO)[C@H](O)CC[C@@]2(C)[C@@H]1C/C=C1\C=COC1=O
10 | inactive | C=C1CC[C@@H]2[C@](C)(CO)[C@H](O)CC[C@@]2(C)[C@@H]1/C=C/C1=CCOC1=O
11 | inactive | C[C@]1(CO)[C@H]2CCC(=O)[C@@H](C/C=C3/SC(=S)NC3=O)[C@]2(C)CC[C@H]1O

System: not listed separately
Assay: Cytotoxicity against human Jurkat T cells assessed as appearance of early apoptotic cells at 25 uM after 24 hrs by annexin V-FLUOS/propidium iodide staining-based flow cytometric analysis
Type: cell-based
Settings: not given
Procedure, shortened: as §4

Row | Compound | Activity
12 | C[C@]1(CO)[C@H]2CCC(=O)[C@@H](C/C=C3\CCOC3=O)[C@]2(C)CC[C@H]1O | 6.29%
13 | C=C1CC[C@@H]2[C@](C)(CO)[C@H](O)CC[C@@]2(C)[C@@H]1C/C=C1\C=COC1=O | 15.55%
14 | C=C1CC[C@@H]2[C@](C)(CO)[C@H](O)CC[C@@]2(C)[C@@H]1C/C=C1/C(=O)OC[C@H]1O [ANDROGRAPHOLIDE] | 35.3%
15 | C=C1CC[C@@H]2[C@](C)(CO)[C@H](O)CC[C@@]2(C)[C@@H]1/C=C/C1=CCOC1=O | 10.89%
16 | C[C@]1(CO)[C@H]2CCC(=O)[C@@H](C/C=C3/SC(=S)NC3=O)[C@]2(C)CC[C@H]1O | 6.91%
17 | C=C1CC[C@@H]2[C@](C)(COC(C)=O)[C@H](OC(C)=O)CC[C@@]2(C)[C@@H]1C/C=C1\C=COC1=O | 38.24%

System: not listed separately
Assay: Cytotoxicity against human Jurkat T cells assessed as appearance of necrotic cells at 25 uM after 24 hrs by annexin V-FLUOS/propidium iodide staining-based flow cytometric analysis
Type: cell-based
Settings: not given
Procedure, shortened: as §4

Row | Compound | Activity
18 | C[C@]1(CO)[C@H]2CCC(=O)[C@@H](C/C=C3\CCOC3=O)[C@]2(C)CC[C@H]1O | 0.33%
19 | C=C1CC[C@@H]2[C@](C)(CO)[C@H](O)CC[C@@]2(C)[C@@H]1C/C=C1\C=COC1=O | 0.3%
20 | C=C1CC[C@@H]2[C@](C)(CO)[C@H](O)CC[C@@]2(C)[C@@H]1C/C=C1/C(=O)OC[C@H]1O [ANDROGRAPHOLIDE] | 1.39%
21 | C=C1CC[C@@H]2[C@](C)(CO)[C@H](O)CC[C@@]2(C)[C@@H]1/C=C/C1=CCOC1=O | 0.25%
22 | C[C@]1(CO)[C@H]2CCC(=O)[C@@H](C/C=C3/SC(=S)NC3=O)[C@]2(C)CC[C@H]1O | 1.05%
23 | C=C1CC[C@@H]2[C@](C)(COC(C)=O)[C@H](OC(C)=O)CC[C@@]2(C)[C@@H]1C/C=C1\C=COC1=O | 0.24%

System: not listed separately
Assay: Cytotoxicity against human Jurkat T cells assessed as appearance of late apoptotic cells at 25 uM after 24 hrs by annexin V-FLUOS/propidium iodide staining-based flow cytometric analysis
Type: cell-based
Settings: not given
Procedure, shortened: as §4

Row | Compound | Activity
24 | C[C@]1(CO)[C@H]2CCC(=O)[C@@H](C/C=C3\CCOC3=O)[C@]2(C)CC[C@H]1O | 5.52%
25 | C=C1CC[C@@H]2[C@](C)(CO)[C@H](O)CC[C@@]2(C)[C@@H]1C/C=C1\C=COC1=O | 1.57%
26 | C=C1CC[C@@H]2[C@](C)(CO)[C@H](O)CC[C@@]2(C)[C@@H]1C/C=C1/C(=O)OC[C@H]1O [ANDROGRAPHOLIDE] | 9.1%
27 | C=C1CC[C@@H]2[C@](C)(CO)[C@H](O)CC[C@@]2(C)[C@@H]1/C=C/C1=CCOC1=O | 1.31%
28 | C[C@]1(CO)[C@H]2CCC(=O)[C@@H](C/C=C3/SC(=S)NC3=O)[C@]2(C)CC[C@H]1O | 7.96%
29 | C=C1CC[C@@H]2[C@](C)(COC(C)=O)[C@H](OC(C)=O)CC[C@@]2(C)[C@@H]1C/C=C1\C=COC1=O | 47.95%

System: not listed separately
Assay: Cytotoxicity against human Jurkat T cells assessed as appearance of viable cells at 25 uM after 24 hrs by annexin V-FLUOS/propidium iodide staining-based flow cytometric analysis
Type: cell-based
Settings: read-out: Activity
Procedure, shortened: as §4

Row | Compound | viability at 24 h, 25 µM
30 | C[C@]1(CO)[C@H]2CCC(=O)[C@@H](C/C=C3\CCOC3=O)[C@]2(C)CC[C@H]1O | 87.9%
31 | C=C1CC[C@@H]2[C@](C)(CO)[C@H](O)CC[C@@]2(C)[C@@H]1C/C=C1\C=COC1=O | 82.6%
32 | C=C1CC[C@@H]2[C@](C)(CO)[C@H](O)CC[C@@]2(C)[C@@H]1C/C=C1/C(=O)OC[C@H]1O [ANDROGRAPHOLIDE] | 54.2%
33 | C=C1CC[C@@H]2[C@](C)(CO)[C@H](O)CC[C@@]2(C)[C@@H]1/C=C/C1=CCOC1=O | 87.5%
34 | C[C@]1(CO)[C@H]2CCC(=O)[C@@H](C/C=C3/SC(=S)NC3=O)[C@]2(C)CC[C@H]1O | 84.1%
35 | C=C1CC[C@@H]2[C@](C)(COC(C)=O)[C@H](OC(C)=O)CC[C@@]2(C)[C@@H]1C/C=C1\C=COC1=O | 13.6%

Target: T1, Nuclear factor NF-kappa-B p105 subunit (Homo sapiens)
Assay: Binding affinity to 6His-tagged recombinant human NF-kappaB p50 N-terminal domain expressed in Escherichia coli BL21 (DE3) up to 50:1 compound to protein molar ratio after 2 hrs by mass spectrometric analysis
Settings: not given
Procedure, shortened: as §1

Row | Activity | Compound
36 | Active | C=C1CC[C@@H]2[C@](C)(CO)[C@H](O)CC[C@@]2(C)[C@@H]1/C=C/C1=CCOC1=O

Target: T1, Nuclear factor NF-kappa-B p105 subunit (Homo sapiens)
Assay: Binding affinity to 6His-tagged recombinant human NF-kappaB p50 N-terminal domain expressed in Escherichia coli BL21 (DE3) up to 10:1 compound to protein molar ratio after 2 hrs by mass spectrometric analysis
Settings: not given
Procedure, shortened: as §1

Row | Compound | Activity
37 | C=C1CC[C@@H]2[C@](C)(CO)[C@H](O)CC[C@@]2(C)[C@@H]1CCC1=CCOC1=O [DEOXYANDROGRAPHOLIDE] | inactive
38 | C=C1CC[C@@H]2[C@](C)(CO[C@@H]3O[C@H](CO)[C@@H](O)[C@H](O)[C@H]3O)CCC[C@@]2(C)[C@@H]1CCC1=CCOC1=O [NEOANDROGRAPHOLIDE] | inactive

The remaining lines, values ahead:

Row | Activity | Compound
39 | inactive | C[C@]1(CO)[C@H]2CCC(=O)[C@@H](C/C=C3\CCOC3=O)[C@]2(C)CC[C@H]1O
40 | inactive | C=C1CC[C@@H]2[C@](C)(CO)[C@H](O)CC[C@@]2(C)[C@@H]1C/C=C1\C=COC1=O
41 | inactive | C[C@]1(CO)[C@H]2CCC(=O)[C@@H](C/C=C3/SC(=S)NC3=O)[C@]2(C)CC[C@H]1O

Reference: ChEMBL document CHEMBL3425410, “Specificity and inhibitory mechanism of andrographolide and its analogues as antiasthma agents on NF-κB p50” (J Nat Prod, 2015)
